Activity calls are given as the source filed them. The rule behind the calls is not given here.
Key:
[1] = tested on: Porcine epidemic diarrhea virus; assay: Antiviral activity against Porcine epidemic diarrhea virus infected in African green monkey Vero cells assessed as decrease in nucleocapsid expression levels at 45 uM after 24 hrs by Western blot analysis; assay type: functional
How it was run: (§1)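 Vero cells inoculated with PEDV, then incubated with or without compound (40 or 45 μM, or 10, 20, 40, 80 μM) for 24 h. Cells lysed and probed by Western blot with anti-nucleocapsid and anti-spike antibodies. Azauridin was the positive control. Values are relative to virus-infected control, mean ± SD (n = 3).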

Vero [2] = assay: Cytotoxicity against African green monkey Vero cells assessed as decrease in cell viability at 90 uM after 2 days by MTT assay; assay type: cell-based; settings: chlorocebus sabaeus, 48 h
[3] = tested on: Porcine epidemic diarrhea virus; assay: Antiviral activity against Porcine epidemic diarrhea virus infected in African green monkey Vero cells assessed as decrease in spike protein expression levels at 45 uM after 24 hrs by Western blot analysis; assay type: functional
How it was run: (§2)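 PEDV-infected Vero cells were incubated with or without compound for 24 h; single-compound tests were at 40 or 45 μM, and a dose series at 80, 40, 20 and 10 μM. Cells were lysed and blotted with nucleocapsid and spike antibodies. Azauridin was the positive control; mean ± SD, n = 3, versus virus-injected control.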

[4] = tested on: Porcine epidemic diarrhea virus; assay: Antiviral activity against Porcine epidemic diarrhea virus infected in African green monkey Vero cells assessed as inhibition of virus-induced cytopathic effect after 3 days; assay type: functional
How it was run: (§3)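 Vero cells were inoculated with PEDV for 2 h, then treated with compound and incubated 3 days, with CPE inhibition as read-out. Screening was at 40 or 50 μM for non-cytotoxic compounds and at 20 μM for cytotoxic ones; the dose-response covered 20–90 μM. Azauridin was the positive control; mean ± SD, n = 3, versus virus-injected control.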

[5] = tested on: Porcine epidemic diarrhea virus; assay: Antiviral activity against Porcine epidemic diarrhea virus infected in African green monkey Vero cells assessed as inhibition of virus-induced cytopathic effect at 20 to 90 uM after 3 days; assay type: functional; how it was run: as §3
[6] = tested on: Porcine epidemic diarrhea virus; assay: Antiviral activity against Porcine epidemic diarrhea virus infected in African green monkey Vero cells assessed as inhibition of virus-induced cytopathic effect at 40 uM after 3 days; assay type: functional; how it was run: as §3
Vero [7] = assay: Cytotoxicity against African green monkey Vero cells assessed as decrease in cell viability at 80 uM after 2 days by MTT assay; assay type: cell-based; settings: chlorocebus sabaeus, 48 h
Vero [8] = assay: Cytotoxicity against African green monkey Vero cells assessed as decrease in cell viability at 20 to 70 uM after 2 days by MTT assay; assay type: cell-based; settings: chlorocebus sabaeus, 48 h
Vero [9] = assay: Cytotoxicity against African green monkey Vero cells assessed as decrease in cell viability at 70 uM after 2 days by MTT assay; assay type: cell-based; settings: chlorocebus sabaeus, 48 h
Vero [10] = assay: Cytotoxicity against African green monkey Vero cells assessed as decrease in cell viability at 20 to 80 uM after 2 days by MTT assay; assay type: cell-based; settings: chlorocebus sabaeus, 48 h
[11] = tested on: Porcine epidemic diarrhea virus; assay: Antiviral activity against Porcine epidemic diarrhea virus infected in African green monkey Vero cells assessed as inhibition of virus-induced cytopathic effect at 20 uM after 3 days; assay type: functional; how it was run: as §3
[12] = tested on: Porcine epidemic diarrhea virus; assay: Antiviral activity against Porcine epidemic diarrhea virus infected in African green monkey Vero cells assessed as decrease in spike expression levels at 40 uM after 24 hrs by Western blot analysis; assay type: functional; how it was run: as §2
[13] = tested on: Porcine epidemic diarrhea virus; assay: Antiviral activity against Porcine epidemic diarrhea virus infected in African green monkey Vero cells assessed as decrease in spike protein expression levels at 10 to 80 uM after 24 hrs by Western blot analysis; assay type: functional; how it was run: as §2
[14] = tested on: Porcine epidemic diarrhea virus; assay: Antiviral activity against Porcine epidemic diarrhea virus infected in African green monkey Vero cells assessed as decrease in spike protein expression levels after 24 hrs by Western blot analysis; assay type: functional; how it was run: as §2
[15] = tested on: Porcine epidemic diarrhea virus; assay: Antiviral activity against Porcine epidemic diarrhea virus infected in African green monkey Vero cells assessed as decrease in nucleocapsid synthesis at 20 to 80 uM after 24 hrs by DAPI staining-based fluorescence microscopy; assay type: functional
How it was run: (§4)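 PEDV-infected Vero cells co-incubated with compound at 20, 40 or 80 μM for 24 h, with azauridin 20 μM as positive control. Cells fixed, permeabilized and stained with monoclonal antibody to nucleocapsid or spike. Antigen-expressing cells were scored by immunofluorescence and compared with uninfected and virus-infected controls.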

[16] = tested on: Porcine epidemic diarrhea virus; assay: Antiviral activity against Porcine epidemic diarrhea virus infected in African green monkey Vero cells assessed as decrease in spike protein synthesis levels after 24 hrs by DAPI staining-based fluorescence microscopy; assay type: functional
How it was run: (§5)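 Virus-injected Vero cells were incubated 24 h with compound at 80, 40 or 20 μM, or with azauridin (20 μM) as positive control. Cells were then fixed, permeabilized and stained with monoclonal antibody against spike (or nucleocapsid) protein for immunofluorescence, alongside noninjected cells.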

[17] = tested on: Porcine epidemic diarrhea virus; assay: Antiviral activity against Porcine epidemic diarrhea virus infected in African green monkey Vero cells assessed as decrease in nucleocapsid expression levels at 10 to 80 uM after 24 hrs by Western blot analysis; assay type: functional; how it was run: as §1
[18] = tested on: Porcine epidemic diarrhea virus; assay: Antiviral activity against Porcine epidemic diarrhea virus infected in African green monkey Vero cells assessed as inhibition of virus-induced cytopathic effect at 20 to 80 uM after 3 days; assay type: functional
[19] = tested on: Porcine epidemic diarrhea virus; assay: Antiviral activity against Porcine epidemic diarrhea virus infected in African green monkey Vero cells assessed as decrease in nucleocapsid expression levels after 24 hrs by Western blot analysis; assay type: functional; how it was run: as §1
[20] = tested on: Porcine epidemic diarrhea virus; assay: Antiviral activity against Porcine epidemic diarrhea virus infected in African green monkey Vero cells assessed as decrease in nucleocapsid expression levels at 40 uM after 24 hrs by Western blot analysis; assay type: functional; how it was run: as §1
[21] = tested on: Porcine epidemic diarrhea virus; assay: Antiviral activity against Porcine epidemic diarrhea virus infected in African green monkey Vero cells assessed as decrease in nucleocapsid synthesis after 24 hrs by DAPI staining-based fluorescence microscopy; assay type: functional; how it was run: as §4
[22] = tested on: Porcine epidemic diarrhea virus; assay: Antiviral activity against Porcine epidemic diarrhea virus infected in African green monkey Vero cells assessed as decrease in spike protein synthesis at 20 to 80 uM after 24 hrs by DAPI staining-based fluorescence microscopy; assay type: functional; how it was run: as §5

Question: For `C=C1CC[C@@H](O)[C@]2(C)C[C@@H]3[C@@H](C(C)C)[C@@H]3[C@@H]12`, which Activity [1] is on record?
Answer: The Activity was “Active”.

Question: And the Activity (Vero [2])?
Answer: Its Activity is “Non-Toxic”.

Question: What about the Activity [3] of the same molecule?
Answer: Its Activity is “Active”.

Question: And the Activity [4]?
Answer: The Activity was “Dose-dependent effect”.

Question: What about the Activity [5] of the same molecule?
Answer: The Activity was “Active”.

Question: What does the source list for `C=C1/C=C/[C@H](C(C)C)CCC(=C)[C@H](O)CC1`?
Answer: Activity [1]: Active; Activity (Vero [2]): Non-Toxic; Activity [3]: Active; Activity [4]: Dose-dependent effect; Activity [5]: Active

Question: Which results are given for `C=C(C)[C@@H]1CC[C@]2(C)C(=C(C)C(=O)C[C@H]2O)C1` [LIGUCYPERONOL]?
Answer: Activity (Vero [2]): Non-Toxic; Activity [6]: Active

Question: How did the Activity (Vero [7]) turn out when `C=C1CCC[C@]2(C)CC[C@@H](C(C)(C)O)[C@@H](O)[C@@]12O` was run?
Answer: The Activity was “Non-Toxic”.

Question: And the Activity [6]?
Answer: The Activity was “Active”.

Question: For `CC(=O)O[C@@H]1C=C(C)[C@@]2(O)CC=C(C)[C@H]2[C@@H]2OC(=O)[C@H](C)[C@H]21`, which Activity (Vero [8]) is on record?
Answer: The Activity was “Toxic”.

Question: For `C=C1CC[C@@H](O)[C@]2(C)CC[C@@H](C(C)C)[C@H](O)[C@@H]12`, which Activity (Vero [7]) is on record?
Answer: The Activity was “Non-Toxic”.

Question: What about the Activity [6] of the same molecule?
Answer: The Activity was “Active”.

Question: With `CC(C)(O)[C@@H]1CC[C@@]2(C)CCC[C@]3(CO3)[C@]2(O)[C@@H]1O` as the molecule, how does the Activity [6] read?
Answer: The Activity was “Active”.

Question: And the Activity (Vero [9])?
Answer: Its Activity is “Non-Toxic”.

Question: How did the Activity (Vero [10]) turn out when `CC(C)(O)[C@@H]1C=C2C(CO)=CCC[C@@]2(C)CC1` was run?
Answer: Its Activity is “Toxic”.

Question: Which results are given for `C=C(C)[C@@H]1CC/C(C)=C\C[C@@H](O)C(=C)[C@@H](O)C1`?
Answer: Activity (Vero [7]): Non-Toxic; Activity [6]: Active

Question: Which results are given for `C=C(C)[C@@H]1CC[C@@]2(C)[C@H](O)C[C@@H](O)C(=C)[C@@H]2C1`?
Answer: Activity (Vero [7]): Non-Toxic; Activity [6]: Active

Question: With `C[C@@H]1CCC(=O)[C@@H]2CC[C@@H](C(C)(C)O)C[C@@]12C` as the molecule, how does the Activity (Vero [7]) read?
Answer: Its Activity is “Non-Toxic”.

Question: And the Activity [6]?
Answer: The Activity was “Active”.

Question: `C=C1CC[C@@H]2[C@H]([C@H]3[C@H]1CC[C@]3(C)O)C2(C)C` [SPATHULENOL] was tested. Which Activity (Vero [2]) did it give?
Answer: The Activity was “Non-Toxic”.

Question: For `C=C1C(=O)O[C@@H]2[C@H]3C(C)=CC(=O)C3=C(C)C[C@H](O)[C@@H]12`, which Activity [11] is on record?
Answer: The Activity was “Active”.

Question: And the Activity (Vero [10])?
Answer: Its Activity is “Toxic”.

Question: `CC(=O)O[C@H]1CC(C)=C2C(=O)C=C(C)[C@@H]2[C@H]2OC(=O)[C@@H](C)[C@@H]21` was tested. Which Activity (Vero [8]) did it give?
Answer: The Activity was “Toxic”.

Question: How did the Activity [12] turn out when `C=C1CCC[C@@]2(C)CC[C@@H](C(C)(C)O)[C@@H](O)[C@@]12O` was run?
Answer: The Activity was “Active”.

Question: What about the Activity (Vero [7]) of the same molecule?
Answer: The Activity was “Non-Toxic”.

Question: And the Activity [13]?
Answer: The Activity was “Active”.

Question: What about the Activity [14] of the same molecule?
Answer: Its Activity is “Dose-dependent effect”.

Question: And the Activity [15]?
Answer: Its Activity is “Active”.

Question: And the Activity [16]?
Answer: The Activity was “Dose-dependent effect”.

Question: And the Activity [17]?
Answer: Its Activity is “Active”.

Question: What about the Activity [18] of the same molecule?
Answer: The Activity was “Active”.

Question: And the Activity [19]?
Answer: The Activity was “Dose-dependent effect”.

Question: And the Activity [20]?
Answer: The Activity was “Active”.

Question: What about the Activity [4] of the same molecule?
Answer: Its Activity is “Dose-dependent effect”.

Question: What about the Activity [21] of the same molecule?
Answer: The Activity was “Dose-dependent effect”.

Question: And the Activity [22]?
Answer: The Activity was “Active”.

Question: For `CC(=O)CC[C@@H]1[C@H]2CCC(=O)[C@@H](C(C)C)[C@@H]12`, which Activity (Vero [2]) is on record?
Answer: Its Activity is “Non-Toxic”.

Question: Which results are given for `CC(C)(O)[C@@H]1CC[C@@]2(C)CCC[C@@]3(CO)O[C@@]23[C@@H]1O`?
Answer: Activity [6]: Active; Activity (Vero [9]): Non-Toxic

Question: How did the Activity (Vero [10]) turn out when `C=C(C)[C@H]1CCC(=C)[C@@]2(O)C[C@H](O)C(=C)[C@@H](C1)O2` was run?
Answer: The Activity was “Toxic”.

Source: ChEMBL document CHEMBL4052602, “Sesquiterpenoids with Various Carbocyclic Skeletons from the Flowers of Chrysanthemum indicum” (J Nat Prod, 2017)
